Measured values reported in ChEMBL document CHEMBL4229376, “Optimization of the pharmacokinetic properties of potent anti-trypanosomal triazine derivatives” (Eur J Med Chem, 2018).
Activity calls are given as the source filed them. The calls are words filed in the database; no cut-off is given here.

Experiments:
Leishmania infantum = test: Antileishmanial activity against Leishmania infantum MHOM/MA (BE)/67 amastigotes infected in primary peritoneal mouse macrophages after 120 hrs by giemsa staining-based microscopic analysis; format: functional, organism-based; settings: MHOM/MA (BE)/67, 120 h
Plasmodium falciparum = test: Antiplasmodial activity against chloroquine-resistant Plasmodium falciparum K1 infected in human erythrocytes after 72 hrs by Malstat reagent-based spectrophotometric analysis; format: functional, organism-based; settings: K1, 72 h
Peritoneal macrophage = test: Cytotoxicity against mouse primary peritoneal macrophages after 72 hrs by resazurin dye-based fluorimetric analysis; format: cell-based
[1] = Drug metabolism in mouse liver microsomes assessed as CYP450 mediated compound […] by measuring parent compound remaining at 5 uM after 15 mins in presence of NADPH by UPLC/MS/ESI analysis; format: ADME; settings: read-out: Stability
[2] = Drug metabolism in mouse liver microsomes assessed as CYP450 mediated compound […] by measuring parent compound remaining at 5 uM after 30 mins in presence of NADPH by UPLC/MS/ESI analysis; format: ADME; settings: read-out: Stability
[3] = Drug metabolism in human liver microsomes assessed as CYP450 mediated compound […] by measuring parent compound remaining at 5 uM after 15 mins in presence of NADPH by UPLC/MS/ESI analysis; format: ADME; settings: read-out: Stability
[4] = Drug metabolism in human liver microsomes assessed as CYP450 mediated compound […] by measuring parent compound remaining at 5 uM after 30 mins in presence of NADPH by UPLC/MS/ESI analysis; format: ADME; settings: read-out: Stability
[5] = tested on: Trypanosoma brucei brucei; test: Antitrypanosomal activity against Trypanosoma brucei brucei Squib 427 infected in Swiss mouse assessed as mouse survival at 50 mg/kg, po administered as single dose for 5 days and measured on day 14 post infection; format: functional, organism-based
Procedure, shortened: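 Acute T. b. brucei mouse infection model. Dosing was PO or IP at 10–50 mg/kg, once (SID) or twice (BID) daily for 5 days after infection, with 3 mice per group. […] Read-outs were mean survival time and survivors on day 14 post infection.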

[6] = tested on: Trypanosoma brucei brucei; test: Antitrypanosomal activity against Trypanosoma brucei brucei Squib 427 infected in Swiss mouse assessed as mean survival days at 10 mg/kg, ip administered as single dose for 5 days; format: functional
Procedure, shortened: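 Acute mouse infection model with T. b. brucei. Dosing ran for 5 days after infection, orally or intraperitoneally, once or twice daily. Groups were 3 mice each, with vehicle-treated infected controls. The read-out was mean survival time in days, plus the number of survivors on day 14 post-infection.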

[7] = Drug metabolism in human plasma assessed as parent compound remaining after 30 mins by UPLC/MS/ESI analysis; format: ADME, cell-free; settings: read-out: Stability
[8] = Drug metabolism in human plasma assessed as parent compound remaining after 60 mins by UPLC/MS/ESI analysis; format: ADME, cell-free; settings: read-out: Stability
[9] = Drug metabolism in human plasma assessed as parent compound remaining after 1440 mins by UPLC/MS/ESI analysis; format: ADME, cell-free; settings: read-out: Stability
Procedure, shortened: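 Compound incubated in human plasma for 24 h at 37 °C, and the fraction of parent compound remaining was determined.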

[10] = Protein binding in mouse plasma at 2 uM after 6 hrs by equilibrium dialysis and LC-MS analysis; format: ADME, cell-free; settings: read-out: PPB (converted)
[11] = Protein binding in 10% FBS in Trypanosoma brucei culture medium at 2 uM after 6 hrs by equilibrium dialysis and LC-MS analysis; format: ADME, cell-free, Bos taurus, Serum; settings: cattle, read-out: PB
[12] = tested on: Trypanosoma brucei brucei; test: Antitrypanosomal activity against Trypanosoma brucei brucei Squib 427 assessed as reduction in parasite growth at 7 to 14 times IC50 after 48 hrs resazurin dye-based fluorimetric analysis; format: functional, organism-based
Procedure, shortened: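 In vitro time course of T. b. brucei growth in the presence of compound, with parasite growth expressed as % of control.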

[13] = Drug level in Swiss mouse blood infected with Trypanosoma brucei brucei Squib 427 at 50 mg/kg, po bid for 5 days measured after 0.5 hrs after last dose by UPLC/MS/ESI analysis; format: ADME, organism-based; settings: whole blood, read-out: Drug uptake
[14] = Drug level in Swiss mouse blood infected with Trypanosoma brucei brucei Squib 427 at 50 mg/kg, po bid for 5 days measured after 1 hr after last dose by UPLC/MS/ESI analysis; format: ADME, organism-based; settings: whole blood, read-out: Drug uptake
[15] = Drug level in Swiss mouse blood infected with Trypanosoma brucei brucei Squib 427 at 50 mg/kg, po bid for 5 days measured after 2 hrs after last dose by UPLC/MS/ESI analysis; format: ADME, organism-based; settings: whole blood, read-out: Drug uptake
[16] = Drug level in Swiss mouse blood infected with Trypanosoma brucei brucei Squib 427 at 25 mg/kg, po bid for 5 days measured after 0.5 hrs after last dose by UPLC/MS/ESI analysis; format: ADME, organism-based; settings: whole blood, read-out: Drug uptake
[17] = Drug uptake in Swiss mouse blood at 50 mg/kg, po administered as single dose after 0.5 hrs by UPLC/MS/ESI analysis; format: ADME, organism-based; settings: whole blood, read-out: Drug uptake
Procedure, shortened: (§1)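 Mice were given the compound orally as a single dose of either 25 or 50 mg/kg, one group per dose. Plasma concentrations were followed over time up to 24 h, and the pharmacokinetic parameters were derived from the concentration-time profile.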

[18] = Drug uptake in Swiss mouse blood at 50 mg/kg, po administered as single dose after 1 hr by UPLC/MS/ESI analysis; format: ADME, organism-based; settings: whole blood, read-out: Drug uptake; procedure, shortened: as §1
[19] = Drug uptake in Swiss mouse blood at 50 mg/kg, po administered as single dose after 2 hrs by UPLC/MS/ESI analysis; format: ADME, organism-based; settings: whole blood, read-out: Drug uptake; procedure, shortened: as §1
[20] = Drug uptake in Swiss mouse blood at 50 mg/kg, po administered as single dose after 4 hrs by UPLC/MS/ESI analysis; format: ADME, organism-based; settings: whole blood, read-out: Drug uptake; procedure, shortened: as §1
[21] = Drug uptake in Swiss mouse blood at 25 mg/kg, po administered as single dose after 2 hrs by UPLC/MS/ESI analysis; format: ADME, organism-based; settings: whole blood, read-out: Drug uptake; procedure, shortened: as §1
[22] = Drug uptake in Swiss mouse blood at 25 mg/kg, po administered as single dose after 4 hrs by UPLC/MS/ESI analysis; format: ADME, organism-based; settings: whole blood, read-out: Drug uptake; procedure, shortened: as §1
[23] = Drug uptake in Swiss mouse blood at 25 mg/kg, po administered as single dose after 24 hrs by UPLC/MS/ESI analysis; format: ADME, organism-based; settings: whole blood, read-out: Drug uptake; procedure, shortened: as §1
[24] = Cmax in Swiss mouse infected with Trypanosoma brucei brucei Squib 427 at 50 mg/kg, po bid for 5 days after 24 hrs by UPLC/MS/ESI analysis; format: ADME, organism-based; parameters: dose 50 mg/kg, route oral; settings: in vivo
[25] = Tmax in Swiss mouse infected with Trypanosoma brucei brucei Squib 427 at 25 mg/kg, po administered as single dose after 24 hrs by UPLC/MS/ESI analysis; format: ADME, organism-based; settings: in vivo
[26] = Cmax in Swiss mouse infected with Trypanosoma brucei brucei Squib 427 at 25 mg/kg, po administered as single dose after 24 hrs by UPLC/MS/ESI analysis; format: ADME, organism-based; parameters: dose 25 mg/kg, route oral; settings: in vivo
[27] = Half life in Swiss mouse infected with Trypanosoma brucei brucei Squib 427 at 25 mg/kg, po administered as single dose after 24 hrs by UPLC/MS/ESI analysis; format: ADME, organism-based; settings: in vivo
[28] = AUC (0 to >4 hrs) in Swiss mouse infected with Trypanosoma brucei brucei Squib 427 at 25 mg/kg, po administered as single dose by UPLC/MS/ESI analysis; format: ADME, organism-based; settings: in vivo
Mus musculus = test: Apparent volume of distribution in Swiss mouse at 25 mg/kg, po administered as single dose after 24 hrs by UPLC/MS/ESI analysis; format: ADME, organism-based; settings: in vivo
Procedure, shortened: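 Mice in groups received one oral dose of 25 or 50 mg/kg. Plasma concentrations were followed over time up to 24 h, and PK parameters including T1/2 were derived from the concentration–time profile.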

[29] = Protein binding in 10% FBS in Trypanosoma brucei culture medium at 10 uM after 6 hrs by equilibrium dialysis and LC-MS analysis; format: ADME, cell-free, Bos taurus, Serum; settings: cattle, read-out: PB

Molecule `Nc1nc(Nc2ccc(F)cc2)nc(Oc2ccc(F)cc2)n1` has an IC50 (Leishmania infantum) greater than 64 µM, an IC50 (Plasmodium falciparum) greater than 64 µM and an IC50 (Peritoneal macrophage) greater than 64 µM. For the same molecule, the remaining at 0.25 h, 5 µM [1] was 76%, the remaining at 0.5 h, 5 µM [2] was 80% and the remaining at 0.25 h, 5 µM [3] was 93%. The remaining at 0.5 h, 5 µM [4] was 85%, the Activity [5] was “inactive” and the MST [6] was 7 days. It also gave a remaining at 0.5 h [7] of 91%, a remaining at 1 h [8] of 88% and a remaining at 24 h [9] of 87%. For the same molecule, the fraction unbound at 6 h, 2 µM [10] was 0.04, the fraction unbound at 6 h, 2 µM [11] was 0.5 to 0.51 and the Activity [12] was “inactive”. For the same molecule, the concentration at 0.5 h [13] was 2870 ng/mL, the concentration at 1 h [14] was 3800 ng/mL and the concentration at 2 h [15] was 2840 ng/mL. It also gave a concentration at 0.5 h [16] of 2090 ng/mL, a concentration at 0.5 h [17] of 1780 ng/mL and a concentration at 1 h [18] of 1730 ng/mL. It also gave a concentration at 2 h [19] of 1630 ng/mL, a concentration at 4 h [20] of 2030 ng/mL and a concentration at 2 h [21] of 1320 ng/mL. It also gave a concentration at 4 h [22] of 929 ng/mL, a concentration at 24 h [23] of 50 ng/mL and a Cmax [24] of 3830 ng/mL. It also gave a Tmax [25] of 48 min, a Cmax [26] of 2690 ng/mL and a half-life [27] of 51 min. The AUC at 4 h [28] was 4710 ng·h/mL, the Vz (Mus musculus) was 26.7 L and the fraction unbound at 6 h, 10 µM [29] was 0.498.
